Data set [1] deals with T1, hH2R (Homo sapiens, UniProt P25021). Kind of data set: [35S]GTPγS binding assay, Sf9 cell membranes. The format is biochemical.
The target in data set [2] is T2, hH4R (Homo sapiens, UniProt Q9H3N8). Kind of data set: [35S]GTPγS binding assay, Sf9 cell membranes. The format is biochemical.
Data set [3] addresses T3, gpH2R (Cavia porcellus, UniProt P47747). Kind of data set: biochemical. The format is biochemical, guinea pig.
Target sequence in this assay (P47747 whole entry): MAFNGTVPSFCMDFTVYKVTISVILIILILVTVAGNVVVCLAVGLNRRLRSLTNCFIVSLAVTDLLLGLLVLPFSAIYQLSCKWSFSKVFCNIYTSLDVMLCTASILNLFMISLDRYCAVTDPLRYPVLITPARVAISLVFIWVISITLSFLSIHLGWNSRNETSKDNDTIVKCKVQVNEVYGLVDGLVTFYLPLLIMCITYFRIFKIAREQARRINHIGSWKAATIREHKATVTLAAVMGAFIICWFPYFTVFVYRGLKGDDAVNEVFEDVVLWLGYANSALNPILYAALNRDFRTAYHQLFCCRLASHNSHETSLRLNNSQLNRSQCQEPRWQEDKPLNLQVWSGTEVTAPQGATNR
Target sequence in this assay (P63092 1-380 isoform P63092-2 partner): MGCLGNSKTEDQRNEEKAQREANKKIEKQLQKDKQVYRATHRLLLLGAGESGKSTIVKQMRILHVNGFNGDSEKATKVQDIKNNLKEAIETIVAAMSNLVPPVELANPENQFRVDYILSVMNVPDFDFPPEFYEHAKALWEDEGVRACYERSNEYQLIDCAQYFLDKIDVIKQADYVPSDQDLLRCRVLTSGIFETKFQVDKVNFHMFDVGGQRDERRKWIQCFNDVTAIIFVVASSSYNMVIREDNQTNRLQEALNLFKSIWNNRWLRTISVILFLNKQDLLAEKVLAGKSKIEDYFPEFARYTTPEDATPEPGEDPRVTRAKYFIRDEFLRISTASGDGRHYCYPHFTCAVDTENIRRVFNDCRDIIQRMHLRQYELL
The target in another data set is rH2R (Rattus norvegicus, UniProt P25102). The data set can be described thus: [35S]GTPγS binding assay, Sf9 cell membranes. The format is biochemical.
Data set [4] concerns the target T3, gpH2R. Also noted: species or system guinea pig.
Target sequence in this assay (P47747 whole entry): as the sequence (P47747 whole entry) above
The next data set has as its target hH1R (Homo sapiens, UniProt P35367). The data set can be described thus: biochemical. The format is binding.
Data set [5] deals with T1, hH2R. The format is binding. Particulars: for difference in pKi (H2R) over pKi (H1,3,4R): hH2R selectivity from radioligand binding.
The target of data set [6] is T4, hH3R (Homo sapiens, UniProt Q9Y5N1). Kind of data set: Radioligand competition binding with [3H]Nα-methylhistamine, Sf9 cell membranes.
Data set [7] has as its target T2, hH4R. Kind of data set: Radioligand competition binding with [3H]histamine, Sf9 cell membranes.
The target in data set [8] is T4, hH3R. The data set can be described thus: [35S]GTPγS binding assay, Sf9 cell membranes. The format is biochemical.
Another data set addresses gpH1R (Cavia porcellus, UniProt P31389). Kind of data set: Histamine H1 receptor assay on isolated guinea pig ileum.
Data set [9] in a line: Chemical stability in binding buffer, RP-HPLC analysis. The format is physicochemical. Particulars: binding buffer pH 7.4, 100 μM, room temperature, 12 months. Put shortly:
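Test compounds (dimeric bisalkylguanidines) were held at 100 μM in binding buffer (12.5 mM MgCl2, 1 mM EDTA, 75 mM Tris/HCl, pH 7.4) at room temperature for 12 months.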

The mark [10] stands for this setting: maximal response relative to histamine (Emax = 1.00).
[11] abbreviates: hH2R pKi, [3H]tiotidine (Kd […], c = 10 nM), mean ± SEM.
Where [12] appears, read: hH3R pKi, [3H]Nα-methylhistamine (Kd 8.6 nM, c = 3 nM), mean ± SEM.

Values joined by “and” are separate entries in the source; they are usually repeats but may differ in a detail not shown here. Equal values may be shown once. “Also recorded” adds a separate entry of the source. Read-outs that look alike come from different tables or passages of the source. Bounds are passed on as bounds.

Sequence of hH1R (P35367 whole entry): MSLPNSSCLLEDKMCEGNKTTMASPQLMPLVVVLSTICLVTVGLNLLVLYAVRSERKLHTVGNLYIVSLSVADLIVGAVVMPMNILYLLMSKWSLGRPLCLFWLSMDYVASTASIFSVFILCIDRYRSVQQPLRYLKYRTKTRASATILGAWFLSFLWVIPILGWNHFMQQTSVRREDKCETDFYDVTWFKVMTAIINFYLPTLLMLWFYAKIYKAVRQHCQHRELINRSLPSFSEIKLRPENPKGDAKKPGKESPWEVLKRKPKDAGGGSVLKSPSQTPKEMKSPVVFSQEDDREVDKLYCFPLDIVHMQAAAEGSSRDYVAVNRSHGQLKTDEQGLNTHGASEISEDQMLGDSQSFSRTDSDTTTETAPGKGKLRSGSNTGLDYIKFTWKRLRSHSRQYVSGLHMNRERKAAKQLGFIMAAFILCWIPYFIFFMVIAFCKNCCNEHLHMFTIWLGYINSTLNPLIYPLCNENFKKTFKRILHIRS
Sequence of gpH1R (P31389 whole entry): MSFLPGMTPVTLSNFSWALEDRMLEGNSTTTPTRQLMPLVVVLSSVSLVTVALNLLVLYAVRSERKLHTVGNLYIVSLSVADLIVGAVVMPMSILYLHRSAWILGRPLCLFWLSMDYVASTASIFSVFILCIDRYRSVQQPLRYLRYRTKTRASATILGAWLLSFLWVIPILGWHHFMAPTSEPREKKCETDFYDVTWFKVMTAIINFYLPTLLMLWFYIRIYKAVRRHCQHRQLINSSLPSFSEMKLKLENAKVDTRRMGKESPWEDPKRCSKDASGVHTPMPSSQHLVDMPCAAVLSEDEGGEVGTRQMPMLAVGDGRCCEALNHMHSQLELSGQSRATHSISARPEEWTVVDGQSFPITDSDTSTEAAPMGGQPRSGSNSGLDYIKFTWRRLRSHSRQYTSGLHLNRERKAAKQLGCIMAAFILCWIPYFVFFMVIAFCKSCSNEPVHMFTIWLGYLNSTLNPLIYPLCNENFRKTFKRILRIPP
Sequence of rH2R (P25102 whole entry): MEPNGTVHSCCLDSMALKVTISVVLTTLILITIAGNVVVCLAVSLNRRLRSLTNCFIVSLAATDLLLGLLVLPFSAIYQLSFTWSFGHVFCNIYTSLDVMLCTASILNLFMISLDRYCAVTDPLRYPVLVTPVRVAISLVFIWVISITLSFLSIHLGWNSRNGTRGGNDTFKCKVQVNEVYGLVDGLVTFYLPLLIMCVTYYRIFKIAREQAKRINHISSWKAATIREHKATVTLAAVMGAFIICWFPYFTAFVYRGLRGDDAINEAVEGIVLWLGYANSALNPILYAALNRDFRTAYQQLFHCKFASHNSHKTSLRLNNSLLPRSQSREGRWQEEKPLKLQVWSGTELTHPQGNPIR
Sequence of rH2R (P63092 1-380 isoform P63092-2 partner): as the sequence (P63092 1-380 isoform P63092-2 partner) above
T2 sequence (Q9H3N8 whole entry): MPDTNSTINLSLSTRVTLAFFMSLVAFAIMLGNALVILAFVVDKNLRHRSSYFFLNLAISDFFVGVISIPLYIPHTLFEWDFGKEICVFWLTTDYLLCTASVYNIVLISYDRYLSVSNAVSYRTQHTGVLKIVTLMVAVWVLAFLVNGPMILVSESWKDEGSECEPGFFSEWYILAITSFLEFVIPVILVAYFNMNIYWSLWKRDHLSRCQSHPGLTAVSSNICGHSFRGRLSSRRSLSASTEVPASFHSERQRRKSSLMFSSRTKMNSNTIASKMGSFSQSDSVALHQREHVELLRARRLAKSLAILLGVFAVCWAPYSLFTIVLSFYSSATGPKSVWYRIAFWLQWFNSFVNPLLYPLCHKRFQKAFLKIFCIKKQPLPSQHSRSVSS
T1 sequence (P25021 whole entry): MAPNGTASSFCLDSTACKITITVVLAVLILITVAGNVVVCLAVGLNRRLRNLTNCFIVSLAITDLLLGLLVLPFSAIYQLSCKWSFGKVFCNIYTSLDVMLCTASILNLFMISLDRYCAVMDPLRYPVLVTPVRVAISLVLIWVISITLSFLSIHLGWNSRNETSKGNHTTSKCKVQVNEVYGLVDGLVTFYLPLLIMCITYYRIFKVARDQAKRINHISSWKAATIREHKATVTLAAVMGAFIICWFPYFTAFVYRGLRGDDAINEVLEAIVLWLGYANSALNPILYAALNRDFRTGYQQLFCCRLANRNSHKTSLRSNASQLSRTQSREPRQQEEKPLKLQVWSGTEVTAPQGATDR
T1 sequence (P63092 1-380 isoform P63092-2 partner): as the sequence (P63092 1-380 isoform P63092-2 partner) above
T4 sequence (Q9Y5N1 whole entry): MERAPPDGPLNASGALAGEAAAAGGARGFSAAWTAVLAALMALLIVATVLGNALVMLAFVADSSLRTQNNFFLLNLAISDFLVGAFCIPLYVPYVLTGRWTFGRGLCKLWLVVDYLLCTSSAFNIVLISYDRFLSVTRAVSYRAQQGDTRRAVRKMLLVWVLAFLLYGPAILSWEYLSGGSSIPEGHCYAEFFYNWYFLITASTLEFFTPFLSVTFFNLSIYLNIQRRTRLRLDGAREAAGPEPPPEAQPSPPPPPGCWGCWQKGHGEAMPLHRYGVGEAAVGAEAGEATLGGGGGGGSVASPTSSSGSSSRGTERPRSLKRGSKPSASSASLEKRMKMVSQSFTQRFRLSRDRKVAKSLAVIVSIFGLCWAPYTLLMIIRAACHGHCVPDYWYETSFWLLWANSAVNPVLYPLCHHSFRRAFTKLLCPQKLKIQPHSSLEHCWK

Consider `NCCc1c[nH]cn1` [Compound 1, histamine, reference compound], for which the “hH2R Emax” value on hH2R [1] (setting [10]) worked out at 1.00. Moreover, the “hH4R Emax” value on hH4R [2] (setting [10]) is 1.00. In addition, the “gpH2R Emax” value at gpH2R [3] (setting [10]) was found to be 1.00; at gpH2R [4] (guinea pig right atrium, relative to maximal increase in heart rate induced by histamine (Emax = 1.00)), 1.00. The compound further had an EC50 on rH2R of 1070 nM. Also, the “rH2R Emax” value at rH2R (setting [10]) was found to be 1.00.
Take `N=C(NCCCCCCCCNC(=N)NCCCc1c[nH]cn1)NCCCc1c[nH]cn1` [Compound 5, 1,1′-(Octane-1,8-diyl)bis{3-[3-(1H-imidazol-4-yl)propyl]guanidine}]: the inhibitory constant (Ki) was more than 1000 nM on hH1R (Ki hH1R, bound stated); 3160 nM on hH1R (hH1R pKi); less than 100 nM at hH2R [5] (Ki hH2R, bound stated); 89.1 nM at hH2R [5] (setting [11]); less than 100 nM at hH3R [6] (Ki hH3R, bound stated); 30.2 nM on hH3R [6] (setting [12]). The Ki on hH4R [7] (Ki hH4R, bound stated) is less than 100 nM; on hH4R [7] (hH4R pKi), 87.1 nM. Besides, the EC50 at hH2R [1] was 166 nM; on gpH2R [3], 25.1 nM; on rH2R it was 66.1 nM; on gpH2R [4], 10.5 nM. For the same compound, the “hH2R Emax” value on hH2R [1] amounted to 0.50 ± 0.03. The Kb on hH3R [8] was 135 nM; on hH4R [2] it was 407000 nM; at gpH1R, 1700 nM. Further, the “hH3R Emax” value at hH3R [8] worked out at 0. The “hH4R Emax” value at hH4R [2] amounted to 0. In addition, the “gpH2R Emax” value at gpH2R [3] was 0.95 and 0.95 ± 0.05; at gpH2R [4], 0.91 and 0.91 ± 0.05. Moreover, the “rH2R Emax” value on rH2R was found to be 0.80 ± 0.01.
In the case of `Cc1nc(N)sc1CCCNC(=N)NCCCCCCCCNC(=N)NCCCc1sc(N)nc1C` [Compound 58, 1,1′-(Octane-1,8-diyl)bis{3-[3-(2-amino-4-methylthiazol-5-yl)propyl]guanidine}], the Ki at hH1R (Ki hH1R, bound stated) was more than 1000 nM; on hH1R (hH1R pKi) it was more than 3160 nM; on hH2R [5] (Ki hH2R, bound stated), less than 100 nM; at hH2R [5] (setting [11]), 46.8 nM; at hH3R [6] (Ki hH3R, bound stated) it was more than 1000 nM; at hH4R [7] (Ki hH4R, bound stated), more than 1000 nM. Besides, the “difference in pKi (H2R) over pKi (H1,3,4R)” value (from here on “difference in pKi (H2R)”) at hH2R [5] is “at least 1.5 log units”. Besides, the values for the half-maximal effective concentration (EC50) at hH2R [1], on gpH2R [3] and at rH2R were 245 nM, 52.5 nM and 148 nM, respectively. Further, the “hH2R Emax” value on hH2R [1] is 0.33 ± 0.03. On hH3R [8], the “hH3R Emax” value came out at 0. The “hH4R Emax” value at hH4R [2] stood at 0. Moreover, the “gpH2R Emax” value came to 0.97 ± 0.06 on gpH2R [3] and 0.78 ± 0.01 on gpH2R [4]. At rH2R, the “rH2R Emax” value was 0.70 ± 0.04. For the same compound, the chemical stability result in data set [9] is reported as “excellent chemical stabilities; also recorded: no decomposition”.
For `N=C(NCCCCCCCCNC(=N)NCCCc1cnc(N)s1)NCCCc1cnc(N)s1` [Compound 59], the Ki is more than 10000 nM on hH1R (hH1R pKi), 234 nM at hH2R [5] (setting [11]), 11000 nM on hH3R [6] (setting [12]) and 52500 nM on hH4R [7] (hH4R pKi). Moreover, the “difference in pKi (H2R)” value at hH2R [5] is on record as “at least 1.5 log units”. Moreover, the EC50 at hH2R [1] was 295 nM; on gpH2R [4], 20.4 nM. At hH2R [1], the “hH2R Emax” value came out at 0.40 ± 0.05. Besides, the figures for the Kb at hH3R [8], on hH4R [2] and at gpH1R were 89100 nM, 263000 nM and 832 nM, respectively. Moreover, on hH3R [8], the “hH3R Emax” value was 0. On hH4R [2], the “hH4R Emax” value worked out at 0. The “gpH2R Emax” value on gpH2R [4] is listed as 0.94 ± 0.03.
Take `Cc1nc(N)sc1CCCNC(=N)NCCCCCCCCNC(=N)NCCCc1c[nH]cn1` [Compound 61]: the inhibition constant Ki on hH1R (hH1R pKi) was more than 1000 nM; on hH2R [5] (setting [11]), 117 nM; at hH3R [6] (setting [12]) it was 32.4 nM; on hH4R [7] (hH4R pKi), 74.1 nM. Further, the EC50 was 589 nM on hH2R [1] and 10.2 nM at gpH2R [4]. Also, the “hH2R Emax” value on hH2R [1] was determined as 0.54 ± 0.05. Moreover, the values for the Kb on hH3R [8], on hH4R [2] and at gpH1R were 66.1 nM, 204000 nM and 1410 nM, respectively. Besides, the “hH3R Emax” value at hH3R [8] came to 0. Besides, the “hH4R Emax” value on hH4R [2] came out at 0. Besides, the “gpH2R Emax” value on gpH2R [4] stood at 0.91 ± 0.03.
As to `N=C(NCCCCCCCCNC(=N)NCCCc1cnc(N)s1)NCCCc1c[nH]cn1` [Compound 62], the Ki at hH1R (hH1R pKi) was more than 1000 nM; on hH2R [5] (setting [11]), 53.7 nM; at hH3R [6] (setting [12]) it was 37.2 nM; on hH4R [7] (hH4R pKi), 107 nM. Also, the EC50 on hH2R [1] was 309 nM; on gpH2R [4], 5.62 nM. Also, at hH2R [1], the “hH2R Emax” value is on record as 0.45 ± 0.04. The figures for the Kb on hH3R [8], on hH4R [2] and at gpH1R were 81.3 nM, 372000 nM and 977 nM, respectively. For the same compound, the “hH3R Emax” value at hH3R [8] turned out to be 0. Also, the “hH4R Emax” value at hH4R [2] turned out to be 0. In addition, at gpH2R [4], the “gpH2R Emax” value turned out to be 1.02 ± 0.06.
Consider `Cc1nc(N)sc1CCCNC(=N)NCCCCCCCCNC(=N)NCCCc1cnc(N)s1` [Compound 63, 1-[3-(2-Amino-4-methylthiazol-5-yl)propyl]-3-{8-[3-(3-(2-aminothiazol-5-yl)propyl)guanidino]octyl}guanidine], for which the Ki is more than 3160 nM on hH1R (hH1R pKi), 123 nM at hH2R [5] (setting [11]), 3980 nM on hH3R [6] (setting [12]) and 7240 nM on hH4R [7] (hH4R pKi). Moreover, the “difference in pKi (H2R)” value at hH2R [5] was “at least 1.5 log units”. Moreover, the EC50 on hH2R [1] was 251 nM; at gpH2R [3], 46.8 nM; at rH2R, 141 nM; at gpH2R [4], 2.75 nM. In addition, the “hH2R Emax” value on hH2R [1] was found to be 0.47 ± 0.03. For the same compound, the Kb was 21400 nM on hH3R [8], 186000 nM on hH4R [2] and 1000 nM at gpH1R. Further, the “hH3R Emax” value on hH3R [8] amounted to 0. For the same compound, the “hH4R Emax” value on hH4R [2] was determined as 0. Also, the “gpH2R Emax” value is 1.02 and 1.02 ± 0.04 on gpH2R [3]; 0.88 ± 0.03 at gpH2R [4]. Further, the “rH2R Emax” value on rH2R turned out to be 0.87 ± 0.02. On gpH2R [4], this compound yielded an Emax of 88%. In addition, at gpH2R [4] (gpH2R, atrium), the “potency relative to histamine” value is 250 times.
With `CCCCCCCCNC(=N)NCCCc1c[nH]cn1` [Compound 136], the Ki on hH1R (hH1R pKi) was more than 3160 nM; on hH2R [5] (setting [11]), 110 nM; at hH3R [6] (setting [12]), 107 nM; at hH4R [7] (hH4R pKi), 126 nM. Moreover, the EC50 on hH2R [1] is 138 nM; on hH3R [8], 28.8 nM; on gpH2R [4] it was 195 nM. Besides, on hH2R [1], the “hH2R Emax” value turned out to be 0.48 ± 0.02. For the same compound, the “hH3R Emax” value on hH3R [8] is “–0.53 ± 0.03”. Also, the “quality of action at hH3R” value at hH3R [8] ([35S]GTPγS binding assay) is reported as “inverse agonistic activity”. The Kb on hH4R [2] was 209000 nM; on gpH1R it was 794 nM. Moreover, the “hH4R Emax” value at hH4R [2] worked out at 0. For the same compound, the “gpH2R Emax” value on gpH2R [4] worked out at 1.13 ± 0.07.
`CCCCCCCCCCCCNC(=N)NCCCc1sc(N)nc1C` [Compound 139]: the Ki was more than 3160 nM at hH1R (hH1R pKi), 468 nM on hH2R [5] (setting [11]), 2040 nM at hH3R [6] (setting [12]) and 5620 nM on hH4R [7] (hH4R pKi). Also, the EC50 at hH2R [1] was 6920 nM; on hH4R [2] it was 13800 nM; at gpH2R [4], 269 nM. In addition, the Kb at hH3R [8] is 4270 nM; at gpH1R, 437 nM. Further, the “hH3R Emax” value at hH3R [8] turned out to be 0. The “hH4R Emax” value at hH4R [2] is “–0.97 ± 0.01”. At hH4R [2] ([35S]GTPγS binding assay), the “quality of action at hH4R” value was “inverse agonistic activity”. For the same compound, the “gpH2R Emax” value on gpH2R [4] came to 0.60 ± 0.02.

For the origin of these results see article PMC6130797 (ACS Omega, 2018).
